Source: article PMC4931877 (The Journal of Pharmacology and Experimental Therapeutics, 2016)

Columns and labels:
CSF Aβ42 = experiment: Indirect-response simulation of CSF Aβ42 lowering from MAD exposure-response; parameters: species or system human; settings: MAD exposure-response model, Fig. 3F
[1] = test system: plasma Aβ40, Aβ42, and total Aβ; experiment: SAD study pharmacodynamic effects on plasma Aβ; assay type: in vivo, human
Procedure, shortened: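 Single oral doses of 10–1200 mg were given as solution or capsule. Blood tubes were inverted and iced, then centrifuged within 30 min at room temperature for 15 min at about 1000g. Plasma was stored at −80°C. Aβ40 and Aβ42 were measured by Luminex duplex immunoassay and total Aβ by MSD, in duplicate.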

CYP3A4 = CYP3A4 (Homo sapiens, UniProt P08684); experiment: Plasma 4βHC biomarker of CYP3A4 in the MAD study; assay type: in vivo; settings: any treatment cohort of the MAD study
Procedure, shortened: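 During once-daily multiple dosing, plasma 4β-hydroxycholesterol was quantified by validated LC-MS/MS (LLOQ 2 ng/ml for 50 μl plasma). 4α-Hydroxycholesterol and total cholesterol were measured as normalisation factors.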

CSF Aβ peptides = experiment: SAD study pharmacodynamic effects on CSF Aβ peptides; assay type: in vivo, human
Procedure, shortened: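 After a single oral dose, CSF was drawn by lumbar cannulation at −1 to 24 h postdose, with predose samples taken at 7–10 AM, and stored at −80°C in polypropylene. Aβ38/40/42 and total Aβ were measured by MSD immunoassay and Aβ37 by 6E10 sandwich immunoassay, in duplicate. Other Aβ fragments were measured by LC-MS/MS (LLOQ 30 pg/ml).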

[2] = MAD study plasma pharmacokinetics; assay type: in vivo, human; settings: for half-life / concentration at 24 h / Cmax: human, plasma, oral; for concentration at 24 h: C24 GM (CV%); for Cmax: Cmax GM (CV%)
Procedure, shortened: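 EDTA plasma was sampled at 0–24 h postdose on days 1 and 14, intensively on day 28, and at trough on days 5–25. Drug was measured by validated LC-MS/MS. Parameters are noncompartmental, with trapezoidal and log-trapezoidal AUC. Half-life is ln2/k from a least-squares terminal slope on days 14 and 28.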

[3] = SAD study plasma pharmacokinetics; assay type: in vivo, human; settings: for Cmax / AUC(0-t) / AUC(0-inf) / half-life: human, plasma, oral; for Cmax: Cmax GM (CV%); for AUC(0-t): AUC0–t GM (CV%); for AUC(0-inf): AUC0–∞ GM (CV%)
Procedure, shortened: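 Young subjects (8 per panel, 3:1 active:placebo) received single oral 10–1200 mg doses as solution or capsule; elderly subjects received 900 mg. Panel 4 was dosed fasted, after a high-fat meal, or 2 h after 40 mg famotidine. Plasma drug was measured by validated LC-MS/MS with noncompartmental analysis.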

[4] = SAD study safety and tolerability; assay type: in vivo, human
Procedure, shortened: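 Single-dose subjects, placebo-controlled and double-blind, were assessed by vital signs, physical examination, 12-lead ECG and clinical laboratory tests. AEs were spontaneously reported or elicited, and their onset, duration, intensity, seriousness, relatedness and action taken were recorded. AEs were tabulated by MedDRA 12.1 system organ class and preferred term.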

[5] = test system: brain and CSF Aβ42 and Aβ40; settings: rats; ref Toyn et al., 2016; cited from earlier work
[6] = 50 mg, MAD panel 1, 50 mg once daily, day 1
[7] = 50 mg, MAD panel 1, 50 mg once daily, day 14
[8] = 50 mg, MAD panel 1, 50 mg once daily, day 28
[9] = SAD panel 4, 2 hours after 40 mg famotidine
[10] = both, 300 mg, SAD panel 4, 300 mg, fasted
[11] = both, 900 mg, SAD panel 8, 900 mg, elderly

Sequence of CYP3A4 (P08684 whole entry): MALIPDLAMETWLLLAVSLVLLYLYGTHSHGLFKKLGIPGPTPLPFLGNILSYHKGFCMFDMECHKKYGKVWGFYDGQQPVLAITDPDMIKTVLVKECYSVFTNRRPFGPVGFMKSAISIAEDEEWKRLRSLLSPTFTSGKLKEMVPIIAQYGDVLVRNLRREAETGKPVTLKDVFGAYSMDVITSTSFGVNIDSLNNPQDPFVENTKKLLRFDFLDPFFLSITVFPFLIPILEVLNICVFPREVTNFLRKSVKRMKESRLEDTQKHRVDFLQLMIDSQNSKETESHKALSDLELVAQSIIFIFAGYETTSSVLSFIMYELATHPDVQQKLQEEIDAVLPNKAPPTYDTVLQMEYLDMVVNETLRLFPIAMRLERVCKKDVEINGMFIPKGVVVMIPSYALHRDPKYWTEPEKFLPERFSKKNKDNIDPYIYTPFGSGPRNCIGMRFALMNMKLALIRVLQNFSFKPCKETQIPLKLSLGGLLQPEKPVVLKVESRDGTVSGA

Q: What does the source list for `CNc1nc(Nc2ccc(-n3cnc(C)n3)c(OC)c2)nc2c1CC[C@H]2c1ccc(F)cc1` [BMS-932481, (S)-7-(4-fluorophenyl)-N2-(3-methoxy-4-(3-methyl-1H-1,2,4-triazol-1-yl)phenyl)-N4-methyl-6,7-dihydro-5H-cyclopenta[d]pyrimidine-2,4-diamine]?
A: decrease of CSF Aβ42 levels within exposures free of liver toxicity findings (CSF Aβ42): ≤ 25%; change in plasma total Aβ ([1]; single dose cohorts): No changes; effect on plasma Aβ42 and Aβ40 ([1]; single-dose): dose-dependently decreased; changes in 4βHC levels (CYP3A4): no significant changes; effect on CSF Aβ39 (CSF Aβ peptides): appeared to lower; effect on shorter CSF fragments Aβ14, Aβ15, and Aβ34 (CSF Aβ peptides): no effect; degree of CSFAβ42 lowering, elderly versus young (CSF Aβ peptides; largely due to higher exposures in elderly): greater in elderly than in young; steady state achieved ([2]; MAD 50- and 100-mg dose groups): ≤ 14 days; dose proportionality of plasma exposure ([2]; MAD day 14): greater than dose proportionality; slope for AUCτ versus dose ([2]; MAD day 14, 95% CI, 1.03–1.88, r^2 = 0.81): 1.46; slope for Cmax versus dose ([2]; MAD day 14, 95% CI, 1.06–1.67, r^2 = 0.9): 1.36; dose proportionality of plasma exposure ([2]; first dose (day 1) of multiple-dose administrations, 50 to 200 mg): dose proportional; half-life ([2]; 50 mg): 24 h; concentration at 24 h [2, 6]: 47 ng/mL; concentration at 24 h [2, 7]: 204 ng/mL; concentration at 24 h [2, 8]: 165 ng/mL; Cmax [2, 6]: 134 ng/mL; Cmax [2, 7]: 323 ng/mL; Cmax [2, 8]: 293 ng/mL; half-life ([2]; 100 mg): 29 h; concentration at 24 h ([2]; 100 mg, MAD panel 2, 100 mg once daily, day 1): 87 ng/mL; half-life ([2]; 200 mg): 37 h; concentration at 24 h ([2]; 200 mg, MAD panel 3, 200 mg once daily, day 1): 220 ng/mL; accumulation after multiple dosing ([2]; multiple dosing): approximately 3 fold; higher Cmax in elderly than normal healthy young ([3]; 900 mg single dose, range 3.4–4.3): 3.8 fold; Between-subjects variability ([3]; SAD): 27%–83; increase of AUC with famotidine (change in gastric pH) [3, 9]: approximately 15%; increase of Cmax with famotidine (change in gastric pH) [3, 9]: 60%; Cmax ([3]; both, 10 mg, SAD panel 1, 10 mg single dose): 11 ng/mL; Cmax ([3]; both, 30 mg, SAD panel 2, 30 mg single dose): 49 ng/mL; AUC(0-t) [3, 10]: 8570 ng·h/mL; AUC(0-inf) [3, 10]: 8750 ng·h/mL; Cmax [3, 10]: 325 ng/mL; half-life ([3]; both, 300 mg, t1/2 Mean (S.D.), SAD panel 4, 300 mg, fasted): 20 h; AUC(0-t) [3, 11]: 134000 ng·h/mL; AUC(0-inf) [3, 11]: 156000 ng·h/mL; Cmax [3, 11]: 2870 ng/mL; half-life ([3]; both, mean terminal half-life, SAD, healthy young participants): 16 to 32 h; AUC(0-t) ([3]; 900 mg, SAD panel 9, 900 mg): 42600 ng·h/mL; Cmax ([3]; 900 mg, SAD panel 9, 900 mg): 876 ng/mL; half-life ([3]; 900 mg, t1/2 Mean (S.D.), SAD panel 9, 900 mg): 32 h; dose proportionality of plasma exposure ([3]; single dose, 10 to 1200 mg, healthy young volunteers): dose proportional; findings on ECG parameters [4]: no clinical relevant findings; AEs ([4]; 10 mg): 3 (50.0) n (%); Deaths ([4]; 10 mg): 0 n (%); Discontinuation due to AEs ([4]; 10 mg): 0 n (%); Drug-related AEs ([4]; 10 mg): 0 n (%); SAEs ([4]; 10 mg): 0 n (%); AEs ([4]; 30 mg): 2 (33.3) n (%); Deaths ([4]; 30 mg): 0 n (%); Discontinuation due to AEs ([4]; 30 mg): 0 n (%); Drug-related AEs ([4]; 30 mg): 0 n (%); SAEs ([4]; 30 mg): 0 n (%); AEs ([4]; 100 mg): 1 (16.7) n (%); Deaths ([4]; 100 mg): 0 n (%); Discontinuation due to AEs ([4]; 100 mg): 0 n (%); Drug-related AEs ([4]; 100 mg): 0 n (%); SAEs ([4]; 100 mg): 0 n (%); AEs ([4]; 300 mg P2 (cross-over phase 2)): 0 n (%); Deaths ([4]; 300 mg P2 (cross-over phase 2)): 0 n (%); Discontinuation due to AEs ([4]; 300 mg P2 (cross-over phase 2)): 0 n (%); Drug-related AEs ([4]; 300 mg P2 (cross-over phase 2)): 0 n (%); SAEs ([4]; 300 mg P2 (cross-over phase 2)): 0 n (%); AEs ([4]; 300 mg P3 (cross-over phase 3)): 1 (16.7) n (%); Deaths ([4]; 300 mg P3 (cross-over phase 3)): 0 n (%); Discontinuation due to AEs ([4]; 300 mg P3 (cross-over phase 3)): 0 n (%); Drug-related AEs ([4]; 300 mg P3 (cross-over phase 3)): 0 n (%); SAEs ([4]; 300 mg P3 (cross-over phase 3)): 0 n (%); AEs ([4]; 300 mg P (cross-over phase 1)): 0 n (%); Deaths ([4]; 300 mg P (cross-over phase 1)): 0 n (%); Discontinuation due to AEs ([4]; 300 mg P (cross-over phase 1)): 0 n (%); Drug-related AEs ([4]; 300 mg P (cross-over phase 1)): 0 n (%); SAEs ([4]; 300 mg P (cross-over phase 1)): 0 n (%); AEs ([4]; 600 mg): 0 n (%); Deaths ([4]; 600 mg): 0 n (%); Discontinuation due to AEs ([4]; 600 mg): 0 n (%); Drug-related AEs ([4]; 600 mg): 0 n (%); SAEs ([4]; 600 mg): 0 n (%); AEs ([4]; 900 mg): 3 (50.0) n (%); Deaths ([4]; 900 mg): 0 n (%); Discontinuation due to AEs ([4]; 900 mg): 0 n (%); Drug-related AEs ([4]; 900 mg): 1 (16.7) n (%); SAEs ([4]; 900 mg): 0 n (%); Deaths ([4]; 900 mg C (CSF panel)): 0 n (%); Discontinuation due to AEs ([4]; 900 mg C (CSF panel)): 0 n (%); Drug-related AEs ([4]; 900 mg C (CSF panel)): 1 (10.0) n (%); SAEs ([4]; 900 mg C (CSF panel)): 0 n (%); AEs ([4]; 900 mg El (elderly)): 0 n (%); Deaths ([4]; 900 mg El (elderly)): 0 n (%); Discontinuation due to AEs ([4]; 900 mg El (elderly)): 0 n (%); Drug-related AEs ([4]; 900 mg El (elderly)): 0 n (%); SAEs ([4]; 900 mg El (elderly)): 0 n (%); AEs ([4]; 1200 mg): 0 n (%); Deaths ([4]; 1200 mg): 0 n (%); Discontinuation due to AEs ([4]; 1200 mg): 0 n (%); Drug-related AEs ([4]; 1200 mg): 0 n (%); SAEs ([4]; 1200 mg): 0 n (%); tolerability after a single dose ([4]; 10 to 1200 mg, healthy subjects): generally well tolerated; AEs ([4]; all treated): 17 (27.9) n (%); Deaths ([4]; all treated): 0 n (%); Discontinuation due to AEs ([4]; all treated): 0 n (%); Drug-related AEs ([4]; all treated): 2 (3.3) n (%); SAEs ([4]; all treated): 0 n (%); participants with drug-related AEs ([4]; two participants): 3.3%; Aβ42 and Aβ40 lowering in both the brain and CSF [5]: dose-dependent
